Results filed as inconclusive are left out.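 How the source made its calls, unless noted: active means inhibition over a set limit, the all-compound mean plus 3 SD, in both replicate runs; inconclusive means over that limit in just one replicate run; inactive means at or under that limit in both runs.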
What was measured:
[1] = S. cerevisiae growth inhibition in permissive medium (OD615), pilot counter-assay for S. cerevisiae lifespan shortening project, permissive growth control (AID 705;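 active means growth inhibition above 25% in both replicates, a cutoff set 3 SD above the mean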); conditions: OD615, 24 h, at 10 µM, hits give high values
Outline: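 System: S. cerevisiae with engineered DeaD lifespan system. Medium: SC raffinose/galactose permissive medium. Doses: single compound dose of 10 µM, 0.25% DMSO final. Schedule: 24 h exposure, 30 °C. Measured by: OD615 turbidity read. Read-out: growth inhibition.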

[2] = S. cerevisiae growth inhibition in restrictive medium, OD615, pilot screen, restrictive growth control, yeast lifespan reduction project (AID 706;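 active means growth inhibition above a set limit, 3 SD over mean compound inhibition, in both replicates, cut at about 43% in these data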;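 further: modified DeaD lifespan yeast strain shifted to restrictive glucose medium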); conditions: OD615, 48 h, at 10 µM, hits give high values
Outline: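 Assay system – genetically modified Saccharomyces cerevisiae, DeaD replicative lifespan assay strain · Medium – CSMM-D glucose medium · Doses – 10 µM compound, 0.25% DMSO · Times – 4 h pre-incubation, 48 h exposure at 30 °C · Signal – optical density at 615 nm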

[3] = doxorubicin toxicity protection in MRP-1 cells – H69AR cells, CellTiter-Glo, duplicate, MRP-1 activator project, pilot screen (AID 807;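 active means viability increase at or above a cutoff of the median across tested compounds plus 3 SD, cut at about 8.5% in these data, passing the limit was not always enough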;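 further: compound pretreatment 18-22 h then 72 h combined with doxorubicin; 0% = doxorubicin alone and 100% = vehicle without doxorubicin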); conditions: H69AR viability with doxorubicin, CellTiter-Glo luminescence; at 10 µM; hits give high values
[4] = viability of HCT116 without oncogenic beta-catenin – human colon tumor cells, pilot screen (AID 823;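 active means cell viability at or below a set limit in both duplicate runs, the limit being the all-compound median minus 4 SD, cut at about 23% in these data, passing the limit was not always enough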;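 further: 0% = wells killed by 20 µM Hyamine and 100% = untreated DMSO cell wells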); conditions: HCT116 beta-catenin knockout viability, CellTiter-Glo, 60 h; at 10 µM; hits give low values
[5] = viability of PTEN-null HCT116 cells – cell-based, HCT116 clonal line, CellTiter-Glo, pilot screen (AID 824;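 active means viability at or below 27.92% in each of two runs, the all-compound median minus 4 SD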;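 further: 0% = 20 µM Hyamine control and 100% = vehicle cell control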); conditions: HCT116 PTEN-deleted viability, 60 h, at 10 µM, hits give low values
[6] = RAM pathway blockade in budding yeast – dse1pr::URA3 reporter, 5-FOA selection, pilot screen (AID 869);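 further: 0% = DMSO wells with no growth and 100% = 10 µM 1-NA-PP1 with full growth; RAM network block rescues cells from 5-FOA so hits raise OD615 growth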; conditions: S. cerevisiae dse1pr::URA3 5-FOA growth, OD615, 2 d; at 10 µM; hits give high values; strain carries analog-sensitive mutant Cbk1 kinase
[7] = RAM signaling pathway blockade in yeast – S. cerevisiae, Pdr1DBD-CYC8 efflux-inhibited sensitized strain, primary screen (AID 1298;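 active means RAM network inhibition above 8.4% in each of two replicates, 3 SD over the compound average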;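 further: 0% = DMSO untreated cells without growth and 100% = 10 µM 1-NA-PP1 full growth; higher means more yeast growth rescued from 5-FOA killing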); conditions: S. cerevisiae cbk1-as DSE1-URA3 strain, 5-FOA growth OD615, 2 d; at 50 µM; hits give high values

CCCC(=O)N(Cc1cc2cc(C)ccc2[nH]c1=O)c1ccccc1OC
inactive: growth inhibition [1] 1.1% | growth inhibition [2] 1.19% | viability increase [3] -0.05% | viability [4] 80.7% | viability [5] 78% | inhibition [6] 1.04% | RAM network inhibition [7] 9.81%

O=C(Nc1nccs1)c1ccc(Cl)s1
inactive: growth inhibition [1] -0.705% | growth inhibition [2] 4.79% | viability increase [3] 1.01% | viability [4] 96.3% | viability [5] 94.9% | inhibition [6] -0.025% | RAM network inhibition [7] -1.54%

Cn1c(=O)c2c(SCC(=O)N3CCN(c4ccccc4)CC3)nc(C3CC3)nc2n(C)c1=O
inactive: growth inhibition [1] 10.6% | growth inhibition [2] -3.49% | viability increase [3] -2.93% | viability [4] 82.5% | viability [5] 79.8% | inhibition [6] 3.71% | RAM network inhibition [7] 6.69%

Cc1ccc(N(CC(N)=O)C2SC(=O)N(C)C2=O)cc1 (stereo not drawn)
inactive: growth inhibition [1] -11.9% | growth inhibition [2] -7.83% | viability increase [3] -2.96% | viability [4] 97.8% | viability [5] 102% | inhibition [6] 1.09% | RAM network inhibition [7] 3.14%

O=C(Nc1cccc(OC(F)(F)F)c1)c1ccc(Br)o1
inactive: growth inhibition [1] -1.13% | growth inhibition [2] 9.08% | viability increase [3] 1.31% | viability [4] 81.6% | viability [5] 75.1% | inhibition [6] 2.96% | RAM network inhibition [7] 0.92%

Cc1ccc(C(c2sc3ncnn3c2O)N2CCCCC2)cc1 (stereo not drawn)
inactive: growth inhibition [1] -12.7% | growth inhibition [2] -15.6% | viability increase [3] 1.87% | viability [4] 92.9% | viability [5] 101% | inhibition [6] 0.04% | RAM network inhibition [7] -0.37%

CCN1C(=O)c2ccccc2S(=O)c2ccc(C(=O)N3CCN(C(=O)c4ccco4)CC3)cc21 (stereo not drawn)
inactive: growth inhibition [1] -1.51% | growth inhibition [2] 7.19% | viability increase [3] -2.16% | viability [4] 101% | viability [5] 92.5% | inhibition [6] 1.33% | RAM network inhibition [7] 7.96%

CCOC(=O)c1sc(NC(=O)c2ccc3ncsc3c2)nc1C
inactive: growth inhibition [1] -5.17% | growth inhibition [2] 0.14% | viability increase [3] -2.47% | viability [4] 84.2% | viability [5] 82.8% | inhibition [6] 2.75% | RAM network inhibition [7] 5.36%

CCOc1ccc(-n2c(SC(C)C(=O)OC)nc3c(c2=O)SCC3)cc1 (stereo not drawn)
inactive: growth inhibition [1] -6.67% | growth inhibition [2] -19.6% | viability increase [3] -1.08% | viability [4] 89.6% | viability [5] 92.2% | inhibition [6] 0.355% | RAM network inhibition [7] 5.59%

C=CCOC(=O)COc1ccc2c(C)c(C)c(=O)oc2c1
inactive: growth inhibition [1] -17.9% | growth inhibition [2] -6.88% | viability increase [3] 0.26% | viability [4] 96.6% | viability [5] 95.9% | inhibition [6] 0.765% | RAM network inhibition [7] 4.38%

Cc1ccccc1Cn1c(CN2CCN(c3ccc(F)cc3)CC2)nc2c1c(=O)n(C)c(=O)n2C
inactive: growth inhibition [1] -12.2% | growth inhibition [2] -17.1% | viability increase [3] -3.7% | viability [4] 94.4% | viability [5] 92.2% | inhibition [6] 2.51% | RAM network inhibition [7] 7.93%

Cc1cc(=O)[nH]c(SCc2cc(=O)n3nc(C)sc3n2)n1
inactive: growth inhibition [1] 4.53% | growth inhibition [2] -7.55% | viability increase [3] -1% | viability [4] 104% | viability [5] 96.5% | inhibition [6] 1.32% | RAM network inhibition [7] 5.96%

Cc1oc(-c2ccc(Cl)cc2)nc1CN1CCC(C(=O)NCCCN2CCCC2=O)CC1
inactive: growth inhibition [1] -13.4% | growth inhibition [2] -11.7% | viability increase [3] -2.67% | viability [4] 93.1% | viability [5] 89% | inhibition [6] 1.76% | RAM network inhibition [7] 4.34%

CCc1ccc(N(CC(=O)NC2CCCCC2)S(=O)(=O)c2c(C)noc2C)cc1
inactive: growth inhibition [1] -9.43% | growth inhibition [2] -2.85% | viability increase [3] -1.23% | viability [4] 92.2% | viability [5] 92.3% | inhibition [6] 2.05% | RAM network inhibition [7] 4.91%

CCOC(=O)N1CCC(NC(=O)c2cc3c(-c4ccc(Cl)cc4)nn(C)c3s2)CC1
inactive: growth inhibition [1] -2.75% | growth inhibition [2] -2.64% | viability increase [3] -5.61% | viability [4] 91.4% | viability [5] 92.1% | inhibition [6] -0.04% | RAM network inhibition [7] 2.43%

Cn1c(=NC(=O)C2CC2)sc2cccc(F)c21
inactive: growth inhibition [1] -10.3% | growth inhibition [2] 8.25% | viability increase [3] -4.82% | viability [4] 88.3% | viability [5] 89% | inhibition [6] 0.96% | RAM network inhibition [7] 6.98%

COc1ccc(-c2nc(CS(=O)CC(=O)NC3CCCc4ccccc43)c(C)o2)cc1OC (stereo not drawn)
inactive: growth inhibition [1] -8.29% | growth inhibition [2] 3.54% | viability increase [3] -2.94% | viability [4] 84.5% | viability [5] 90.9% | inhibition [6] 1.64% | RAM network inhibition [7] 8.66%

COCC(C)NC(=O)c1cc(-c2ccc(O)cc2)on1 (stereo not drawn)
inactive: growth inhibition [1] -1.88% | growth inhibition [2] 4.68% | viability increase [3] -3.12% | viability [4] 105% | viability [5] 100% | inhibition [6] 2.48% | RAM network inhibition [7] 0.94%

COC(=O)c1sccc1NC(=O)c1ccc(Br)o1
inactive: growth inhibition [1] 12.1% | growth inhibition [2] 11.3% | viability increase [3] -6.77% | viability [4] 78.5% | viability [5] 72.2% | inhibition [6] 2.2% | RAM network inhibition [7] 7.41%

COC(=O)c1ccccc1NC(=O)CS(=O)(=O)Cc1nc(-c2ccc(C)cc2)oc1C
inactive: growth inhibition [1] -9.1% | growth inhibition [2] -21.8% | viability increase [3] -2.52% | viability [4] 93.5% | viability [5] 87.8% | inhibition [6] 4.7% | RAM network inhibition [7] 4.03%

CN(Cc1ccccc1)S(=O)(=O)c1ccc2[nH]c(=O)oc2c1
inactive: growth inhibition [1] -17.3% | growth inhibition [2] -30.6% | viability increase [3] -0.12% | viability [4] 109% | viability [5] 96% | inhibition [6] 0.425% | RAM network inhibition [7] 5.4%

CCc1ccccc1N1CC23C=CC(O2)C(C(=O)OCC(C)C)C3C1=O (stereo not drawn)
inactive: growth inhibition [1] -14.3% | growth inhibition [2] -12.6% | viability increase [3] -0.48% | viability [4] 93.7% | viability [5] 89.6% | inhibition [6] 0.385% | RAM network inhibition [7] 0.42%

CCOC(=O)c1csc(NC(=O)C(C)(C)C)n1
inactive: growth inhibition [1] -6.04% | growth inhibition [2] -0.045% | viability increase [3] 2.71% | viability [4] 105% | viability [5] 98.8% | inhibition [6] 0.48% | RAM network inhibition [7] -1.57%

CCOC(=O)c1ccccc1NC(=O)Cn1cnc2c(nnn2-c2ccc(C)cc2)c1=O
inactive: growth inhibition [1] -7.68% | growth inhibition [2] 4.12% | viability increase [3] -4.32% | viability [4] 97% | viability [5] 88% | inhibition [6] 2.62% | RAM network inhibition [7] 3.5%
